Values after ≈ are worked out from the molar mass of the structure shown.
Tests used:
1-D6 = assay: icELISA with mAb 1-D6; format: binding, Balb/c mice; conditions: for CR: CR%=IC50 6-GG/IC50 test compound x100%
Method in brief: (§1)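 Ascites-derived mAbs (caprylic acid–ammonium sulfate purified) from female Balb/c mice immunized with hapten–BSA. Plates coated with hapten–OVA in carbonate buffer (0.5 mol L−1, pH 9.6), blocked with 5% skim milk, washed with PBST, and detected with goat anti-mouse IgG-HRP; reaction stopped with 2 mol L−1 H2SO4. Analyte stocks (1 mg/mL, 70% methanol) were diluted in 10% methanol-PBS. IC50 values were fitted, and cross-reactivity was calculated for capsaicinoids, gingerol derivatives and eight other compounds.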

1-F12 = assay: icELISA with mAb 1-F12; format: binding, Balb/c mice; conditions: for CR: CR%=IC50 6-GG/IC50 test compound x100%
Method in brief: as §1

1-G12 = assay: icELISA with mAb 1-G12; format: binding, Balb/c mice; conditions: for CR: CR%=IC50 6-GG/IC50 test compound x100%
Method in brief: as §1

5-D8 = assay: icELISA with mAb 5-D8; format: binding
4-AT4 = assay: icELISA with mAb 4-AT4; format: binding
5-3H1 = assay: icELISA with mAb 5-3H1; format: binding
3-LD3 = assay: icELISA with mAb 3-LD3; format: binding
6-AT6 = assay: icELISA with mAb 6-AT6; format: binding
2-LD2 = assay: icELISA with mAb 2-LD2; format: binding
[1] = mAb 1-D6, specific evaluation (Table 1, Fig. 3C)
[2] = mAb 1-F12, specific evaluation (Table 1, Fig. 3B)
[3] = mAb 1-G12, specific evaluation (Table 1, Fig. 3D)
[4] = coating antigen Hapten 1-OVA, mAb 1-D6
[5] = coating antigen Hapten 2-OVA, mAb 1-D6
[6] = coating antigen Hapten 3-OVA, mAb 1-D6
[7] = coating antigen Hapten 4-OVA, mAb 1-D6
[8] = coating antigen Hapten 5-OVA, mAb 1-D6
[9] = coating antigen Hapten 6-OVA, mAb 1-D6
[10] = coating antigen Hapten 1-OVA, mAb 1-F12
[11] = coating antigen Hapten 2-OVA, mAb 1-F12
[12] = coating antigen Hapten 3-OVA, mAb 1-F12
[13] = coating antigen Hapten 4-OVA, mAb 1-F12
[14] = coating antigen Hapten 5-OVA, mAb 1-F12 (optimal combination)
[15] = coating antigen Hapten 6-OVA, mAb 1-F12
[16] = coating antigen Hapten 1-OVA, mAb 1-G12
[17] = coating antigen Hapten 2-OVA, mAb 1-G12
[18] = coating antigen Hapten 3-OVA, mAb 1-G12
[19] = coating antigen Hapten 4-OVA, mAb 1-G12
[20] = coating antigen Hapten 5-OVA, mAb 1-G12
[21] = coating antigen Hapten 6-OVA, mAb 1-G12

COc1cccc(CNC(=O)CC#N)c1 [2-Cyano-N-(3-methoxybenzyl) acetamide]
IC50 (1-D6; [1]): >4 µg/mL | CR (1-D6; mAb 1-D6): <1.48% | IC50 (1-F12; [2]): >4 µg/mL | CR (1-F12; mAb 1-F12): <12.66% | IC50 (1-G12; [3]): >4 µg/mL | CR (1-G12; mAb 1-G12): <14.01%

CCCCCCCC(=O)CCc1cc(OC)c(O)c(C(=O)O)c1 [2-hydroxy-3-methoxy-5-(3-oxodecyl) benzoic acid]
IC50 (1-D6; [1]): 1.9528 µg/mL (≈ 6.06 µM) | CR (1-D6; mAb 1-D6): 3.03% | IC50 (1-F12; [2]): >4 µg/mL | CR (1-F12; mAb 1-F12): <12.66% | IC50 (1-G12; [3]): >4 µg/mL | CR (1-G12; mAb 1-G12): <14.01%

COc1cc(CCC(=O)O)ccc1O [3-(4-Hydroxy-3-methoxyphenyl) propionic Acid]
IC50 (1-D6; [1]): 2.17533 µg/mL (≈ 11.1 µM) | CR (1-D6; mAb 1-D6): 2.72% | IC50 (1-F12; [2]): >4 µg/mL | CR (1-F12; mAb 1-F12): <12.66% | IC50 (1-G12; [3]): >4 µg/mL | CR (1-G12; mAb 1-G12): <14.01%

COc1cc(CNC(=O)CCCC/C=C/C(C)C)ccc1O [CPC, Capsaicin]
IC50 (5-D8; coating antigen Hapten 1-OVA): 0.03987 µg/mL (≈ 0.131 µM) | IC50 (5-D8; coating antigen Hapten 2-OVA): 0.54041 µg/mL (≈ 1.77 µM) | IC50 (5-D8; coating antigen Hapten 3-OVA): 0.56457 µg/mL (≈ 1.85 µM) | IC50 (5-D8; coating antigen Hapten 4-OVA): 0.02878 µg/mL (≈ 0.0942 µM) | IC50 (5-D8; coating antigen Hapten 5-OVA): 0.04559 µg/mL (≈ 0.149 µM) | IC50 (4-AT4; coating antigen Hapten 1-OVA): 0.00502 µg/mL (≈ 0.0164 µM) | IC50 (4-AT4; coating antigen Hapten 2-OVA): 0.13283 µg/mL (≈ 0.435 µM) | IC50 (4-AT4; coating antigen Hapten 3-OVA): 0.27036 µg/mL (≈ 0.885 µM) | IC50 (4-AT4; coating antigen Hapten 4-OVA): 0.00651 µg/mL (≈ 0.0213 µM) | IC50 (4-AT4; coating antigen Hapten 5-OVA): 0.00379 µg/mL (≈ 0.0124 µM) | IC50 (1-D6; [4]): >4 µg/mL | IC50 (1-D6; [5]): >4 µg/mL | IC50 (1-D6; [6]): >4 µg/mL | IC50 (1-D6; [7]): 0.91716 µg/mL (≈ 3 µM) | IC50 (1-D6; [8]): 0.93917 µg/mL (≈ 3.08 µM) | IC50 (1-D6; [9]): 0.26434 µg/mL (≈ 0.866 µM) | IC50 (1-D6; [1]): >4 µg/mL | CR (1-D6; mAb 1-D6): <1.48% | IC50 (1-F12; [10]): 0.58442 µg/mL (≈ 1.91 µM) | IC50 (1-F12; [11]): >4 µg/mL | IC50 (1-F12; [12]): >4 µg/mL | IC50 (1-F12; [13]): 0.79654 µg/mL (≈ 2.61 µM) | IC50 (1-F12; [14]): 0.48151 µg/mL | IC50 (1-F12; [15]): 1.35443 µg/mL (≈ 4.43 µM) | CR (1-F12; mAb 1-F12): 86.62% | IC50 (5-3H1; coating antigen Hapten 1-OVA): 1.15967 µg/mL (≈ 3.8 µM) | IC50 (5-3H1; coating antigen Hapten 2-OVA): 0.547 µg/mL (≈ 1.79 µM) | IC50 (5-3H1; coating antigen Hapten 3-OVA): 0.79417 µg/mL (≈ 2.6 µM) | IC50 (5-3H1; coating antigen Hapten 4-OVA): 0.02586 µg/mL (≈ 0.0847 µM) | IC50 (5-3H1; coating antigen Hapten 5-OVA): 0.10327 µg/mL (≈ 0.338 µM) | IC50 (3-LD3; coating antigen Hapten 2-OVA): 0.01016 µg/mL (≈ 0.0333 µM) | IC50 (3-LD3; coating antigen Hapten 3-OVA): 0.03008 µg/mL (≈ 0.0985 µM) | IC50 (3-LD3; coating antigen Hapten 4-OVA): 0.00387 µg/mL (≈ 0.0127 µM) | IC50 (6-AT6; coating antigen Hapten 1-OVA): >4 µg/mL | IC50 (6-AT6; coating antigen Hapten 2-OVA): >4 µg/mL | IC50 (6-AT6; coating antigen Hapten 3-OVA): >4 µg/mL | IC50 (6-AT6; coating antigen Hapten 4-OVA): >4 µg/mL | IC50 (6-AT6; coating antigen Hapten 5-OVA): >4 µg/mL | IC50 (6-AT6; coating antigen Hapten 6-OVA): >4 µg/mL | IC50 (2-LD2; coating antigen Hapten 1-OVA): 0.11875 µg/mL (≈ 0.389 µM) | IC50 (2-LD2; coating antigen Hapten 2-OVA): 0.00961 µg/mL (≈ 0.0315 µM) | IC50 (2-LD2; coating antigen Hapten 3-OVA): 0.01715 µg/mL (≈ 0.0562 µM) | IC50 (2-LD2; coating antigen Hapten 4-OVA): 0.00119 µg/mL (≈ 0.0039 µM) | IC50 (1-G12; [16]): 1.22906 µg/mL (≈ 4.02 µM) | IC50 (1-G12; [17]): >4 µg/mL | IC50 (1-G12; [18]): >4 µg/mL | IC50 (1-G12; [19]): 0.83506 µg/mL (≈ 2.73 µM) | IC50 (1-G12; [20]): 0.33939 µg/mL (≈ 1.11 µM) | IC50 (1-G12; [21]): 0.66185 µg/mL (≈ 2.17 µM) | IC50 (1-G12; [3]): 1.22906 µg/mL (≈ 4.02 µM) | CR (1-G12; mAb 1-G12): 45.61%

COc1cc(CNC(=O)CCCCCCC(C)C)ccc1O [DCPC, dihydrocapsaicin]
IC50 (5-D8; coating antigen Hapten 1-OVA): 0.00582 µg/mL (≈ 0.0189 µM) | IC50 (5-D8; coating antigen Hapten 2-OVA): 0.16652 µg/mL (≈ 0.542 µM) | IC50 (5-D8; coating antigen Hapten 3-OVA): 0.05575 µg/mL (≈ 0.181 µM) | IC50 (5-D8; coating antigen Hapten 4-OVA): 0.0109 µg/mL (≈ 0.0355 µM) | IC50 (5-D8; coating antigen Hapten 5-OVA): 0.01319 µg/mL (≈ 0.0429 µM) | IC50 (4-AT4; coating antigen Hapten 1-OVA): 0.00581 µg/mL (≈ 0.0189 µM) | IC50 (4-AT4; coating antigen Hapten 2-OVA): 0.05733 µg/mL (≈ 0.186 µM) | IC50 (4-AT4; coating antigen Hapten 3-OVA): 0.25387 µg/mL (≈ 0.826 µM) | IC50 (4-AT4; coating antigen Hapten 4-OVA): 0.01068 µg/mL (≈ 0.0347 µM) | IC50 (4-AT4; coating antigen Hapten 5-OVA): 0.00313 µg/mL (≈ 0.0102 µM) | IC50 (1-D6; [4]): 0.96982 µg/mL (≈ 3.15 µM) | IC50 (1-D6; [5]): >4 µg/mL | IC50 (1-D6; [6]): >4 µg/mL | IC50 (1-D6; [7]): 0.70128 µg/mL (≈ 2.28 µM) | IC50 (1-D6; [8]): 0.58873 µg/mL (≈ 1.91 µM) | IC50 (1-D6; [9]): 0.16792 µg/mL (≈ 0.546 µM) | IC50 (1-D6; [1]): 0.96982 µg/mL (≈ 3.15 µM) | CR (1-D6; mAb 1-D6): 6.10% | IC50 (1-F12; [10]): 0.55714 µg/mL (≈ 1.81 µM) | IC50 (1-F12; [11]): >4 µg/mL | IC50 (1-F12; [12]): >4 µg/mL | IC50 (1-F12; [13]): 0.41585 µg/mL (≈ 1.35 µM) | IC50 (1-F12; [14]): 0.14358 µg/mL | IC50 (1-F12; [15]): 0.8841 µg/mL (≈ 2.88 µM) | IC50 (1-F12; [2]): 0.55714 µg/mL (≈ 1.81 µM) | CR (1-F12; mAb 1-F12): 90.86% | IC50 (5-3H1; coating antigen Hapten 1-OVA): 0.01598 µg/mL (≈ 0.052 µM) | IC50 (5-3H1; coating antigen Hapten 2-OVA): 0.10263 µg/mL (≈ 0.334 µM) | IC50 (5-3H1; coating antigen Hapten 3-OVA): 0.25386 µg/mL (≈ 0.826 µM) | IC50 (5-3H1; coating antigen Hapten 4-OVA): 0.01135 µg/mL (≈ 0.0369 µM) | IC50 (5-3H1; coating antigen Hapten 5-OVA): 0.03124 µg/mL (≈ 0.102 µM) | IC50 (3-LD3; coating antigen Hapten 2-OVA): 0.00124 µg/mL (≈ 0.00403 µM) | IC50 (3-LD3; coating antigen Hapten 3-OVA): 0.00062 µg/mL (≈ 0.00202 µM) | IC50 (3-LD3; coating antigen Hapten 4-OVA): 0.00184 µg/mL (≈ 0.00599 µM) | IC50 (6-AT6; coating antigen Hapten 1-OVA): >4 µg/mL | IC50 (6-AT6; coating antigen Hapten 2-OVA): >4 µg/mL | IC50 (6-AT6; coating antigen Hapten 3-OVA): >4 µg/mL | IC50 (6-AT6; coating antigen Hapten 4-OVA): >4 µg/mL | IC50 (6-AT6; coating antigen Hapten 5-OVA): 1.46054 µg/mL (≈ 4.75 µM) | IC50 (6-AT6; coating antigen Hapten 6-OVA): >4 µg/mL | IC50 (2-LD2; coating antigen Hapten 1-OVA): 0.00947 µg/mL (≈ 0.0308 µM) | IC50 (2-LD2; coating antigen Hapten 2-OVA): 0.00485 µg/mL (≈ 0.0158 µM) | IC50 (2-LD2; coating antigen Hapten 3-OVA): 0.00154 µg/mL (≈ 0.00501 µM) | IC50 (2-LD2; coating antigen Hapten 4-OVA): 0.00073 µg/mL (≈ 0.00237 µM) | IC50 (1-G12; [16]): 0.70085 µg/mL (≈ 2.28 µM) | IC50 (1-G12; [17]): >4 µg/mL | IC50 (1-G12; [18]): >4 µg/mL | IC50 (1-G12; [19]): 0.72469 µg/mL (≈ 2.36 µM) | IC50 (1-G12; [20]): 0.37358 µg/mL (≈ 1.22 µM) | IC50 (1-G12; [21]): 0.35151 µg/mL (≈ 1.14 µM) | IC50 (1-G12; [3]): 0.70085 µg/mL (≈ 2.28 µM) | CR (1-G12; mAb 1-G12): 79.99%

— article PMC10957407 (Food Chemistry: X, 2024)
